Data on ten molecules can be found in ChEMBL document CHEMBL4725272, “Studies on the stereoselective synthesis and immunosuppressive activity of dihydroartemisinin-O-glycoside derivatives” (Bioorg Med Chem Lett, 2020).

The IC50 is the concentration at which inhibition is half-maximal. A lower IC50 goes with inhibition by little substance.

A short description of assay [1]: Inhibition of B cell (unknown origin) proliferation. The assay is classed as functional, tissue-based.
Assay [2] is described as follows: Inhibition of T cell (unknown origin) proliferation. The assay is classed as functional, tissue-based.
Assay [3] in a line: (§1) Inhibition of human CD8+ve […] cell proliferation. The assay is classed as functional, tissue-based. Conditions: CD8-positive T cell. Put shortly:
(§2)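 Human T cells, proliferation inhibition measured over a dose series, run in triplicate (n=3). IC50 was taken from dose-response curves fitted by four-parameter non-linear regression.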

Assay [4] can be described thus: (§3) Inhibition of human CD4+ve Th cell proliferation. The assay is classed as functional, tissue-based. Put shortly:
as §2

For a further assay, the system named is T cell. The assay is described as follows: Immunosuppressive activity in human primary T-cells extracted form PBMC assessed as inhibition of CD3/CD28-induced IFN-gamma recovery in cell culture media at 2-32 uM incubated for 120 hrs by ELISA. The assay is classed as functional, tissue-based. Particulars: dose microM 2-32, time 120.0 hrs.
The next assay concerns CD8-positive T cell. The assay is described as §1. The assay is classed as functional, tissue-based. A digest of the protocol: as §2
The next assay has as its system CD4+ve Th. Described as §3. The assay is classed as functional, tissue-based. Put shortly:
as §2

A short description of assay [5]: Immunosuppressive activity in human primary T-cells extracted from PBMC assessed as inhibition of CD3/CD28-induced IFN-gamma recovery in cell culture media incubated for 120 hrs by ELISA relative to control. The assay is classed as functional.
Assay [6] is described as follows: Inhibition of human T cell proliferation relative to control. The assay is classed as functional.

Regarding `C[C@H]1[C@@H](OCCN)O[C@@H]2O[C@@]3(C)CC[C@H]4[C@H](C)CC[C@@H]1[C@@]24OO3`, the half-maximal inhibitory concentration (IC50) in assay [1] was found to be 2.6 µM; in [2] it was 1.2 µM; in assay [3], 1.36 µM; in [4], 1.05 µM.
With `C[C@H]1[C@@H](O[C@H]2OC[C@H](O)[C@H](O)[C@H]2O)O[C@@H]2O[C@@]3(C)CC[C@H]4[C@H](C)CC[C@@H]1[C@@]24OO3`, the IC50 amounted to 13 µM in [3] and 14.1 µM in assay [4].
Regarding `C[C@H]1[C@@H](O)O[C@@H]2O[C@@]3(C)CC[C@H]4[C@H](C)CC[C@@H]1[C@@]24OO3` [ARTENIMOL], the IC50 in assay [3] is 5.53 µM; in [4], 4.03 µM.
As to `C[C@H]1[C@H](O[C@H]2O[C@@H](C)[C@H](O)[C@@H](O)[C@H]2O)O[C@@H]2O[C@@]3(C)CC[C@H]4[C@H](C)CC[C@@H]1[C@@]24OO3`, the inhibition result with T cell, with CD8-positive T cell and in the assay on CD4+ve Th was “Dose-dependent effect” each time. The IC50 in assay [3] came to 3.36 µM; in assay [4], 3.83 µM.
Consider `C[C@H]1[C@@H](O[C@H]2O[C@H](CO)[C@H](O)[C@H](O)[C@H]2O)O[C@@H]2O[C@@]3(C)CC[C@H]4[C@H](C)CC[C@@H]1[C@@]24OO3`, for which the IC50 turned out to be 8.63 µM in assay [3] and 10.4 µM in assay [4].
Take `C[C@H]1[C@@H](O[C@H]2O[C@H](CO)[C@@H](O)[C@H](O)[C@@H]2O)O[C@@H]2O[C@@]3(C)CC[C@H]4[C@H](C)CC[C@@H]1[C@@]24OO3`: the IC50 in [3] and in assay [4] was over 32 µM each time.
Regarding `C[C@H]1[C@@H](O[C@@H]2O[C@H](CO)[C@@H](O[C@H]3O[C@H](CO)[C@@H](O)[C@H](O)[C@H]3O)[C@H](O)[C@H]2O)O[C@@H]2O[C@@]3(C)CC[C@H]4[C@H](C)CC[C@@H]1[C@@]24OO3`, the IC50 in assay [3] is 4 µM; in assay [4] it was 9.09 µM.
Taken in the same sequence, the figures for `C[C@H]1[C@@H](O[C@H]2O[C@H](CO)[C@@H](O)[C@H](O)[C@H]2O)O[C@@H]2O[C@@]3(C)CC[C@H]4[C@H](C)CC[C@@H]1[C@@]24OO3` were 19.4 µM and 17.9 µM.
Turning to `C[C@H]1[C@H](O[C@@H]2O[C@H](CO)[C@@H](O)[C@H](O)[C@@H]2O)O[C@@H]2O[C@@]3(C)CC[C@H]4[C@H](C)CC[C@@H]1[C@@]24OO3`, the “inhibition (INH)” value in assay [5] was found to be 98%; in [6], 88%. The inhibition result with T cell, in the assay with CD8-positive T cell and in the assay with CD4+ve Th was “Dose-dependent effect” throughout. The IC50 in assay [3] was 2.65 µM; in [4], 3.49 µM.
Consider `C[C@H]1[C@@H](O[C@H]2OC[C@@H](O)[C@H](O)[C@H]2O)O[C@@H]2O[C@@]3(C)CC[C@H]4[C@H](C)CC[C@@H]1[C@@]24OO3`, for which the results for the IC50 in assay [3] and in assay [4] were 9.52 µM and 10.8 µM, respectively.
